Columns and labels:
[1] = melting temperature; fluorescence melt of hairpins on a sequencing array, two-state fit, raised by 9.35 °C to match UV melts; conditions: sodium 0.088 M
Summary of the method: (§1)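 Bootstrapped two-state fits yielded melting temperature and folding enthalpy for library hairpins. Cy3 fluorescence, with annealed Cy3 and quencher oligos, was imaged on a sequenced MiSeq flow cell in 50 mM Na-HEPES pH 8.0, 25 mM NaCl in 2.5 °C steps up to 60 °C, and normalised to pre-quench Cy3 and to control constructs. Four replicates were combined by inverse variance, and fitted temperatures were raised by 9.35 °C to match UV melts.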

[2] = folding enthalpy; higher = less favourable; fluorescence melt of hairpins on a sequencing array, two-state fit; conditions: sodium 0.088 M
Summary of the method: as §1

GATCACAGGGTGATC ((((((...))))))
Tm [1]: 61.2 °C | folding enthalpy [2]: -36.8 kcal/mol

GATCACATACGTGATC ((((((....))))))
Tm [1]: 57.4 °C | folding enthalpy [2]: -41.2 kcal/mol

GATCACATCGGTGATC ((((((....))))))
Tm [1]: 57 °C | folding enthalpy [2]: -39.6 kcal/mol

GATCACATCGTGATC ((((((...))))))
Tm [1]: 58.3 °C | folding enthalpy [2]: -41 kcal/mol

GATCACCAAAGTGATC ((((((....))))))
Tm [1]: 55.2 °C | folding enthalpy [2]: -50.8 kcal/mol

GATCACCAATGTGATC ((((((....))))))
Tm [1]: 54.1 °C | folding enthalpy [2]: -35.3 kcal/mol

GATCACCACGGTGATC ((((((....))))))
Tm [1]: 62.9 °C | folding enthalpy [2]: -41.4 kcal/mol

GATCACCAGAGTGATC ((((((....))))))
Tm [1]: 57.2 °C | folding enthalpy [2]: -40 kcal/mol

GATCACCAGGTGATC ((((((...))))))
Tm [1]: 54.8 °C | folding enthalpy [2]: -26.5 kcal/mol

GATCACCAGTGTGATC ((((((....))))))
Tm [1]: 53.3 °C | folding enthalpy [2]: -47.5 kcal/mol

GATCACCATGGTGATC ((((((....))))))
Tm [1]: 63.8 °C | folding enthalpy [2]: -43.6 kcal/mol

GATCACCCCGGTGATC ((((((....))))))
Tm [1]: 59.8 °C | folding enthalpy [2]: -36.8 kcal/mol

GATCACCCGGTGATC ((((((...))))))
Tm [1]: 56.3 °C | folding enthalpy [2]: -44.2 kcal/mol

GATCACCCGTGTGATC ((((((....))))))
Tm [1]: 55.5 °C | folding enthalpy [2]: -47.7 kcal/mol

GATCACCGAAGTGATC ((((((....))))))
Tm [1]: 55.8 °C | folding enthalpy [2]: -38.1 kcal/mol

GATCACCGCCGTGATC ((((((....))))))
Tm [1]: 54.4 °C | folding enthalpy [2]: -48.4 kcal/mol

GATCACCGGTGTGATC ((((((....))))))
Tm [1]: 54.8 °C | folding enthalpy [2]: -38 kcal/mol

GATCACCGTGGTGATC ((((((....))))))
Tm [1]: 66.3 °C | folding enthalpy [2]: -29.5 kcal/mol

GATCACCGTGTGATC ((((((...))))))
Tm [1]: 58.3 °C | folding enthalpy [2]: -42.3 kcal/mol

GATCACCTCGTGATC ((((((...))))))
Tm [1]: 59.3 °C | folding enthalpy [2]: -38.2 kcal/mol

GATCACCTGCGTGATC ((((((....))))))
Tm [1]: 54.9 °C | folding enthalpy [2]: -48.3 kcal/mol

GATCACCTGGGTGATC ((((((....))))))
Tm [1]: 62.6 °C | folding enthalpy [2]: -47.5 kcal/mol

GATCACCTGTGTGATC ((((((....))))))
Tm [1]: 57 °C | folding enthalpy [2]: -37.8 kcal/mol

GATCACCTTGGTGATC ((((((....))))))
Tm [1]: 67 °C | folding enthalpy [2]: -37.2 kcal/mol

GATCACGAAAGTGGAATC ((((((....)))..)))
Tm [1]: 32.1 °C | folding enthalpy [2]: -10.3 kcal/mol

GATCACGAAAGTGGCATC ((((((....)))..)))
Tm [1]: 30.3 °C | folding enthalpy [2]: -12.3 kcal/mol

GATCACGAAAGTGGTATC ((((((....)))..)))
Tm [1]: 34.1 °C | folding enthalpy [2]: -13.5 kcal/mol

GATCACGAAAGTGTATC ((((((....))).)))
Tm [1]: 44 °C | folding enthalpy [2]: -20.6 kcal/mol

GATCACGAAAGTGTCATC ((((((....)))..)))
Tm [1]: 31.5 °C | folding enthalpy [2]: -13.8 kcal/mol

GATCACGACGTGATC ((((((...))))))
Tm [1]: 64.6 °C | folding enthalpy [2]: -30.6 kcal/mol

GATCACGATGTGATC ((((((...))))))
Tm [1]: 58.5 °C | folding enthalpy [2]: -30.8 kcal/mol

GATCACGCGTGTGATC ((((((....))))))
Tm [1]: 56.5 °C | folding enthalpy [2]: -38.7 kcal/mol

GATCACGCTTGTGATC ((((((....))))))
Tm [1]: 57.7 °C | folding enthalpy [2]: -38 kcal/mol

GATCACGGACGTGATC ((((((....))))))
Tm [1]: 67.2 °C | folding enthalpy [2]: -37.7 kcal/mol

GATCACGGAGGTGATC ((((((....))))))
Tm [1]: 64.3 °C | folding enthalpy [2]: -37.9 kcal/mol

GATCACGGCGTGATC ((((((...))))))
Tm [1]: 61.3 °C | folding enthalpy [2]: -38 kcal/mol

GATCACGGCTGTGATC ((((((....))))))
Tm [1]: 62.3 °C | folding enthalpy [2]: -44.5 kcal/mol

GATCACGGGCGTGATC ((((((....))))))
Tm [1]: 57.8 °C | folding enthalpy [2]: -40.4 kcal/mol

GATCACGGGGGTGATC ((((((....))))))
Tm [1]: 56.8 °C | folding enthalpy [2]: -36.7 kcal/mol

GATCACGTCTGTGATC ((((((....))))))
Tm [1]: 59.5 °C | folding enthalpy [2]: -37.7 kcal/mol

GATCACGTTCGTGATC ((((((....))))))
Tm [1]: 62.6 °C | folding enthalpy [2]: -39.4 kcal/mol

GATCACTACAGTGATC ((((((....))))))
Tm [1]: 60.6 °C | folding enthalpy [2]: -40.5 kcal/mol

GATCACTACCGTGATC ((((((....))))))
Tm [1]: 55.3 °C | folding enthalpy [2]: -41.2 kcal/mol

GATCACTAGTGTGATC ((((((....))))))
Tm [1]: 55.1 °C | folding enthalpy [2]: -37.6 kcal/mol

GATCACTATGTGATC ((((((...))))))
Tm [1]: 61.1 °C | folding enthalpy [2]: -38.8 kcal/mol

GATCACTCCGTGATC ((((((...))))))
Tm [1]: 59.2 °C | folding enthalpy [2]: -44 kcal/mol

GATCACTCGTGTGATC ((((((....))))))
Tm [1]: 57.1 °C | folding enthalpy [2]: -37.1 kcal/mol

GATCACTGAGTGATC ((((((...))))))
Tm [1]: 55.2 °C | folding enthalpy [2]: -40.1 kcal/mol

GATCACTGCGGTGATC ((((((....))))))
Tm [1]: 61.9 °C | folding enthalpy [2]: -38 kcal/mol

GATCACTGTGGTGATC ((((((....))))))
Tm [1]: 59.4 °C | folding enthalpy [2]: -45.6 kcal/mol

GATCACTTGGTGATC ((((((...))))))
Tm [1]: 59.1 °C | folding enthalpy [2]: -37.5 kcal/mol

GATCACTTTCGTGATC ((((((....))))))
Tm [1]: 56.4 °C | folding enthalpy [2]: -36.8 kcal/mol

GATCAGAAACCTGATC ((((((....))))))
Tm [1]: 44.1 °C | folding enthalpy [2]: -36.9 kcal/mol

GATCAGAAATGATC (((((....)))))
Tm [1]: 41.1 °C | folding enthalpy [2]: -22.5 kcal/mol

GATCAGAACCCTGATC ((((((....))))))
Tm [1]: 47 °C | folding enthalpy [2]: -39.8 kcal/mol

GATCAGAACTCTGATC ((((((....))))))
Tm [1]: 48.4 °C | folding enthalpy [2]: -37.6 kcal/mol

GATCAGAATCTGATC ((((((...))))))
Tm [1]: 45.4 °C | folding enthalpy [2]: -31.4 kcal/mol

GATCAGAATGCTGATC ((((((....))))))
Tm [1]: 47 °C | folding enthalpy [2]: -28.1 kcal/mol

GATCAGACCGCTGATC ((((((....))))))
Tm [1]: 47.8 °C | folding enthalpy [2]: -28.5 kcal/mol

GATCAGACGGCTGATC ((((((....))))))
Tm [1]: 51.7 °C | folding enthalpy [2]: -52.4 kcal/mol

GATCAGAGACTGATC ((((((...))))))
Tm [1]: 48 °C | folding enthalpy [2]: -31.4 kcal/mol

GATCAGAGATCTGATC ((((((....))))))
Tm [1]: 50.1 °C | folding enthalpy [2]: -24.3 kcal/mol

GATCAGAGGACTGATC ((((((....))))))
Tm [1]: 46.9 °C | folding enthalpy [2]: -32.8 kcal/mol

GATCAGAGGTCTGATC ((((((....))))))
Tm [1]: 49.5 °C | folding enthalpy [2]: -30.6 kcal/mol

GATCAGAGTACTGATC ((((((....))))))
Tm [1]: 49 °C | folding enthalpy [2]: -37.4 kcal/mol

GATCAGAGTCCTGATC ((((((....))))))
Tm [1]: 47.6 °C | folding enthalpy [2]: -38.2 kcal/mol

GATCAGATGCTGATC ((((((...))))))
Tm [1]: 49.4 °C | folding enthalpy [2]: -30.6 kcal/mol

GATCAGCAACTGATC ((((((...))))))
Tm [1]: 45.6 °C | folding enthalpy [2]: -33.8 kcal/mol

GATCAGCAATCTGATC ((((((....))))))
Tm [1]: 47.2 °C | folding enthalpy [2]: -32.5 kcal/mol

GATCAGCACCCTGATC ((((((....))))))
Tm [1]: 48.7 °C | folding enthalpy [2]: -33.1 kcal/mol

GATCAGCAGACTGATC ((((((....))))))
Tm [1]: 50.3 °C | folding enthalpy [2]: -42.5 kcal/mol

GATCAGCATGCTGATC ((((((....))))))
Tm [1]: 60.8 °C | folding enthalpy [2]: -47.5 kcal/mol

GATCAGCATTCTGATC ((((((....))))))
Tm [1]: 48.8 °C | folding enthalpy [2]: -39 kcal/mol

GATCAGCCCGCTGATC ((((((....))))))
Tm [1]: 58.3 °C | folding enthalpy [2]: -47.1 kcal/mol

GATCAGCCTACTGATC ((((((....))))))
Tm [1]: 49.9 °C | folding enthalpy [2]: -35.2 kcal/mol

GATCAGCCTCCTGATC ((((((....))))))
Tm [1]: 49.1 °C | folding enthalpy [2]: -34.4 kcal/mol

GATCAGCGAGCTGATC ((((((....))))))
Tm [1]: 61.4 °C | folding enthalpy [2]: -44.7 kcal/mol

GATCAGCGGTCTGATC ((((((....))))))
Tm [1]: 49.9 °C | folding enthalpy [2]: -32.1 kcal/mol

GATCAGCGTCCTGATC ((((((....))))))
Tm [1]: 49 °C | folding enthalpy [2]: -32.4 kcal/mol

GATCAGGAAGCTGATC ((((((....))))))
Tm [1]: 53.9 °C | folding enthalpy [2]: -34.2 kcal/mol

GATCAGGAATCTGATC ((((((....))))))
Tm [1]: 54.8 °C | folding enthalpy [2]: -41.8 kcal/mol

GATCAGGACCTGATC ((((((...))))))
Tm [1]: 49.6 °C | folding enthalpy [2]: -40.4 kcal/mol

GATCAGGATTCTGATC ((((((....))))))
Tm [1]: 49.8 °C | folding enthalpy [2]: -38.6 kcal/mol

GATCAGGCCTCTGATC ((((((....))))))
Tm [1]: 52.1 °C | folding enthalpy [2]: -49.2 kcal/mol

GATCAGGGACTGATC ((((((...))))))
Tm [1]: 59.6 °C | folding enthalpy [2]: -39.5 kcal/mol

GATCAGGGGCCTGATC ((((((....))))))
Tm [1]: 53 °C | folding enthalpy [2]: -33.1 kcal/mol

GATCAGGGTCCTGATC ((((((....))))))
Tm [1]: 52.7 °C | folding enthalpy [2]: -37.9 kcal/mol

GATCAGGGTGCTGATC ((((((....))))))
Tm [1]: 51.5 °C | folding enthalpy [2]: -31.2 kcal/mol

GATCAGGTTCCTGATC ((((((....))))))
Tm [1]: 53.7 °C | folding enthalpy [2]: -47.5 kcal/mol

GATCAGGTTTCTGATC ((((((....))))))
Tm [1]: 51.8 °C | folding enthalpy [2]: -46.7 kcal/mol

GATCAGTAAACTGATC ((((((....))))))
Tm [1]: 50.8 °C | folding enthalpy [2]: -37.4 kcal/mol

GATCAGTAACTGATC ((((((...))))))
Tm [1]: 47.9 °C | folding enthalpy [2]: -37.8 kcal/mol

GATCAGTAGCTGATC ((((((...))))))
Tm [1]: 48.3 °C | folding enthalpy [2]: -35.8 kcal/mol

GATCAGTAGTCTGATC ((((((....))))))
Tm [1]: 50.2 °C | folding enthalpy [2]: -37 kcal/mol

GATCAGTATCCTGATC ((((((....))))))
Tm [1]: 48.7 °C | folding enthalpy [2]: -33.3 kcal/mol

GATCAGTATCTGATC ((((((...))))))
Tm [1]: 48.5 °C | folding enthalpy [2]: -34.9 kcal/mol
